# Source: ChEMBL document CHEMBL5370587, “Fungal Anthraquinone Photoantimicrobials Challenge the Dogma of Cationic Photosensitizers” (J Nat Prod, 2023)
# Key:
# Candida albicans [1] = assay: Antifungal activity against Candida albicans 501670 assessed as reduction in microbial growth preincubated for 60 mins under dark condition and measured after 20 to 24 hrs at room temperature by RPMI-1640 based dilution assay
# Escherichia coli [2] = assay: Antibacterial activity against Escherichia coli DSM1103 assessed as reduction in microbial growth preincubated for 60 mins under dark condition and measured after 20 to 24 hrs at room temperature by muller hinton broth based dilution assay; type: functional; conditions: time 20-24 hrs
# How it was run: (§1)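 Bacteria grown overnight at 37 °C for 15−18 h in the dark, then set to 0.5 McFarland (read at 600 nm) and diluted 1:50 in Müller-Hinton broth to (2–8) × 10⁵ CFU/mL. Dark plate held at room temperature, then incubated at 37 °C. After 20−24 h, turbidity was read against the untreated growth control, with blanks subtracted. Compounds tested at ≥10 concentrations in biological triplicate.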
# A549 [3] = assay: Phototoxicity against human A549 cells assessed as reduction in cell growth preincubated with compound for 24 hrs followed by blue light irradiation at 468 nm for 7 mins 30 sec and measured after 48 hrs by SRB assay; type: functional, cell-based; conditions: A549, light or radiation study
# How it was run: (§2)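 Cells (A549 2000, AGS 2500, T24 1500 per well) seeded in Opti-MEM with 2.4% FCS. After 24 h, treated with 25.0−0.3 μM (six levels). After another 24 h, medium was replaced and cells got blue light (468±27 nm, 9.3 J/cm²). Held 48 h at 37 °C, 5% CO2, then TCA-fixed and SRB-stained, read at 540 nm. EC50 from variable-slope fit with 95% CI.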
# A549 [4] = assay: Phototoxicity against human A549 cells assessed as reduction in cell growth preincubated with compound for 24 hrs under dark condition and measured after 48 hrs by SRB assay; type: functional, cell-based; conditions: A549, light or radiation study
# How it was run: (§3)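 Dark control plate processed the same way: cells (A549 2000, AGS 2500, T24 1500 per well) in Opti-MEM with 2.4% FCS, dosed at 25.0−0.3 μM 24 h after seeding. Medium renewed after 24 h, then 48 h further at 37 °C, 5% CO2 without light. SRB read-out at 540 nm after TCA fixation. EC50 with 95% CI from variable-slope fit.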
# A549 [5] = assay: Photo index, ratio of EC50 for human A549 cells killed in the absence of light to EC50 for human A549 cells killed after irradiation; type: functional
# How it was run: (§4)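 SRB assay: cells seeded in Opti-MEM with 2.4% FCS, treated 24 h later with 0.3–25.0 μM, medium replaced after 24 h. Duplicate plates were irradiated with blue light (468 nm, 9.3 J/cm²) or green light (519 nm, 30.0 J/cm²), or kept dark, then held 48 h at 37 °C, 5% CO₂. EC50 from Hill fit; photoindex = EC50 dark / EC50 irradiated.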
# AGS [6] = assay: Phototoxicity against human AGS cells assessed as reduction in cell growth preincubated with compound for 24 hrs followed by blue light irradiation at 468 nm for 7 mins 30 sec and measured after 48 hrs by SRB assay; type: functional, cell-based; conditions: light or radiation study
# How it was run: as §2
# AGS [7] = assay: Phototoxicity against human AGS cells assessed as reduction in cell growth preincubated with compound for 24 hrs under dark condition and measured after 48 hrs by SRB assay; type: functional, cell-based; conditions: light or radiation study
# How it was run: as §3
# AGS [8] = assay: Photo index, ratio of EC50 for human AGS cells killed in the absence of light to EC50 for human AGS cells killed after irradiation; type: functional
# How it was run: as §4
# T-24 [9] = assay: Phototoxicity against human T24 cells assessed as reduction in cell growth preincubated with compound for 24 hrs followed by blue light irradiation at 468 nm for 7 mins 30 sec and measured after 48 hrs by SRB assay; type: functional, cell-based; conditions: T-24, light or radiation study
# How it was run: as §2
# T-24 [10] = assay: Phototoxicity against human T24 cells assessed as reduction in cell growth preincubated with compound for 24 hrs under dark condition and measured after 48 hrs by SRB assay; type: functional, cell-based; conditions: T-24, light or radiation study
# How it was run: as §3
# T-24 [11] = assay: Photo index, ratio of EC50 for human T24 cells killed in the absence of light to EC50 for human T24 cells killed after irradiation; type: functional
# How it was run: as §4
# Staphylococcus aureus [12] = assay: Antibacterial activity against Staphylococcus aureus DSM1104 assessed as reduction in microbial growth preincubated for 60 mins under dark condition and measured after 20 to 24 hrs at room temperature by muller hinton broth based dilution assay; type: functional; conditions: time 20-24 hrs
# How it was run: as §1
# Escherichia coli [13] = assay: Antibacterial activity against Escherichia coli DSM1103 assessed as reduction in microbial growth preincubated for 60 mins under dark condition followed by 428 nm light irradiation and measured after 20 to 24 hrs by muller hinton broth based dilution assay; type: functional; conditions: DSM1103, light or radiation study, time 21-25 hrs
# How it was run: (§5)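 PhotoMIC (modified EUCAST broth microdilution): 0.5 McFarland suspensions diluted 1:50 in Mueller-Hinton broth (bacteria, 2–8 × 10⁵ CFU/mL) or 1:10 in double-strength RPMI-1640 (yeast, 0.5–2.5 × 10⁵ CFU/mL); ≥10 concentrations, biological triplicates; 60 min dark preincubation, then 30 J/cm² irradiation or dark duplicate plate; 37 °C, 20–24 h; turbidity versus growth control, blanks subtracted.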
# Escherichia coli [14] = assay: Antibacterial activity against Escherichia coli DSM1103 assessed as reduction in microbial growth preincubated for 60 mins under dark condition followed by 478 nm light irradiation and measured after 20 to 24 hrs by muller hinton broth based dilution assay; type: functional; conditions: DSM1103, light or radiation study, time 21-25 hrs
# How it was run: as §5
# Escherichia coli [15] = assay: Antibacterial activity against Escherichia coli DSM1103 assessed as reduction in microbial growth preincubated for 60 mins under dark condition followed by 530 nm light irradiation and measured after 20 to 24 hrs by muller hinton broth based dilution assay; type: functional; conditions: DSM1103, light or radiation study, time 21-25 hrs
# How it was run: as §5
# Staphylococcus aureus [16] = assay: Antibacterial activity against Staphylococcus aureus DSM1104 assessed as reduction in microbial growth preincubated for 60 mins under dark condition followed by 428 nm light irradiation and measured after 20 to 24 hrs by muller hinton broth based dilution assay; type: functional; conditions: DSM1104, light or radiation study, time 21-25 hrs
# How it was run: as §5
# Staphylococcus aureus [17] = assay: Antibacterial activity against Staphylococcus aureus DSM1104 assessed as reduction in microbial growth preincubated for 60 mins under dark condition followed by 478 nm light irradiation and measured after 20 to 24 hrs by muller hinton broth based dilution assay; type: functional; conditions: DSM1104, light or radiation study, time 21-25 hrs
# How it was run: as §5
# Staphylococcus aureus [18] = assay: Antibacterial activity against Staphylococcus aureus DSM1104 assessed as reduction in microbial growth preincubated for 60 mins under dark condition followed by 530 nm light irradiation and measured after 20 to 24 hrs by muller hinton broth based dilution assay; type: functional; conditions: DSM1104, light or radiation study, time 21-25 hrs
# How it was run: as §5
# Candida albicans [19] = assay: Antifungal activity against Candida albicans 501670 assessed as reduction in microbial growth preincubated for 60 mins under dark condition followed by 428 nm light irradiation and measured after 20 to 24 hrs by RPMI-1640 based dilution assay; conditions: Candida albicans, 501670, light or radiation study
# Candida albicans [20] = assay: Antifungal activity against Candida albicans 501670 assessed as reduction in microbial growth preincubated for 60 mins under dark condition followed by 478 nm light irradiation and measured after 20 to 24 hrs by RPMI-1640 based dilution assay; conditions: Candida albicans, 501670, light or radiation study
# Candida albicans [21] = assay: Antifungal activity against Candida albicans 501670 assessed as reduction in microbial growth preincubated for 60 mins under dark condition followed by 530 nm light irradiation and measured after 20 to 24 hrs by RPMI-1640 based dilution assay; conditions: Candida albicans, 501670, light or radiation study
compound,measurement,setting,value
C[C@@H]1[C@H](O)[C@@H](C)/C=C/C=C/C=C/C=C/C=C/C=C/C=C/[C@H](O[C@@H]2O[C@H](C)[C@@H](O)[C@H](N)[C@@H]2O)C[C@@H]2O[C@](O)(C[C@@H](O)C[C@@H](O)[C@H](O)CC[C@@H](O)C[C@@H](O)CC(=O)O[C@H]1C)C[C@H](O)[C@H]2C(=O)O [AMPHOTERICIN B],MIC,Candida albicans [1],0.22 µM
O=C(N[C@H](CO)[C@H](O)c1ccc([N+](=O)[O-])cc1)C(Cl)Cl [CHLORAMPHENICOL],MIC,Escherichia coli [2],6.1 µM
Cc1cc(O)c2c(c1)C(=O)c1cc(O)cc(O)c1C2=O [EMODIN],MIC,Escherichia coli [2],> 92 µM
same,EC50,A549 [3],2.9 µM
same,EC50,A549 [4],19 µM
same,Ratio EC50,A549 [5],7
same,EC50,AGS [6],1.5 µM
same,EC50,AGS [7],> 25 µM
same,Ratio EC50,AGS [8],>16
same,EC50,T-24 [9],1.7 µM
same,EC50,T-24 [10],> 25 µM
same,Ratio EC50,T-24 [11],>15
same,MIC,Staphylococcus aureus [12],> 92 µM
same,MIC,Escherichia coli [13],11.1 µM
same,MIC,Escherichia coli [14],> 92 µM
same,MIC,Escherichia coli [15],> 92 µM
same,MIC,Staphylococcus aureus [16],1.85 µM
same,MIC,Staphylococcus aureus [17],1.85 µM
same,MIC,Staphylococcus aureus [18],11.1 µM
same,MIC,Candida albicans [1],> 92 µM
same,MIC,Candida albicans [19],0.37 µM
same,MIC,Candida albicans [20],2.78 µM
same,MIC,Candida albicans [21],46 µM
CC[C@H]1OC(=O)[C@H](C)[C@@H](O[C@H]2C[C@@](C)(OC)[C@@H](O)[C@H](C)O2)[C@H](C)[C@@H](O[C@@H]2O[C@H](C)C[C@H](N(C)C)[C@H]2O)[C@](C)(O)C[C@@H](C)C(=O)[C@H](C)[C@@H](O)[C@]1(C)O [ERYTHROMYCIN],MIC,Staphylococcus aureus [12],1.4 µM
